{"source": "ChEMBL document CHEMBL4196041", "about": "(Eur J Med Chem, 2018)", "key": {"[1]": {"target": "T1, 3',5'-cyclic-AMP phosphodiesterase 4B (Homo sapiens, UniProt Q07343)", "T1 sequence (Q07343 whole entry)": "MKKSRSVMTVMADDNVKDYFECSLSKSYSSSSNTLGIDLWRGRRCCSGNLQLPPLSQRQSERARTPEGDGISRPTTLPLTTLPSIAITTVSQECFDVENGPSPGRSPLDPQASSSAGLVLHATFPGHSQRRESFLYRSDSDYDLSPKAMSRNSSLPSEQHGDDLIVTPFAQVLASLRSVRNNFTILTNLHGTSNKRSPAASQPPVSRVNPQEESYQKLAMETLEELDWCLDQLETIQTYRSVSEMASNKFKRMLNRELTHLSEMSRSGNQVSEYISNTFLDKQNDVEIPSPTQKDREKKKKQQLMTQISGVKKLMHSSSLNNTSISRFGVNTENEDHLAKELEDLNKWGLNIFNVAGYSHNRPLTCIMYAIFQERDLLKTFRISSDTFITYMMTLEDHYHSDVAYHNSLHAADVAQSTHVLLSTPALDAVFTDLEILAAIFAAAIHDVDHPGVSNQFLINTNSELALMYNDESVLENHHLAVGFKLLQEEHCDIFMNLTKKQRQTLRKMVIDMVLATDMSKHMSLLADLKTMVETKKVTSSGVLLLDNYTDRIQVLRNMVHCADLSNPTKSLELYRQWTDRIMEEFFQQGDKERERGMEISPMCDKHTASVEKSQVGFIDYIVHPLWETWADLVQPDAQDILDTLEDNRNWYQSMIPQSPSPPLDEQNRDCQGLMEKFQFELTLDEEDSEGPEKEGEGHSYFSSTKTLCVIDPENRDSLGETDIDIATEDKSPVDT", "assay": "Inhibition of human PDE4B by ELISA"}, "[2]": {"assay": "Drug level in Wistar rat liver S9 fraction treated with N-(benzo[d]thiazol-6-yl)-3-(cyclopropylmethoxy)-4-(difluoromethoxy)benzamide at 20 uM in presence of NADPH by UPLC-MS/MS analysis", "type": "ADME, subcellular", "details": "s9, 20 µM"}, "[3]": {"target": "T1, 3',5'-cyclic-AMP phosphodiesterase 4B", "assay": "Inhibition of PDE4B (unknown origin) assessed as increase in cAMP level by measuring cAMP level after 3 hrs by cell based ELISA"}, "[4]": {"assay": "AUC (0 to t) in Sprague-Dawley rat at 1 mg/kg, sc administered as single dose by UPLC-MS/MS analysis", "type": "ADME, organism-based", "details": "in vivo"}, "[5]": {"assay": "Intrinsic clearance in Wistar rat liver S9 fraction at 20 uM in presence of NADPH by UPLC-MS/MS analysis", "type": "ADME, subcellular"}, "[6]": {"assay": "AUC (0 to infinity) in Sprague-Dawley rat at 1 mg/kg, sc administered as single dose by UPLC-MS/MS analysis", "type": "ADME, organism-based", "design": "dose 1 mg/kg, route subcutaneous, time infinity", "details": "in vivo"}, "[7]": {"assay": "Half life in Sprague-Dawley rat at 1 mg/kg, sc administered as single dose by UPLC-MS/MS analysis", "type": "ADME, organism-based", "details": "in vivo"}, "[8]": {"assay": "Half life in Wistar rat liver S9 fraction at 20 uM in presence of NADPH by HPLC-UV analysis", "type": "ADME, subcellular", "how_it_was_run": "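Phase I stability in liver S9 (9,000× g) from male Wistar rats, prepared at 0–4°C. […] Stopped with cold acetonitrile plus chlorzoxazone internal standard. Centrifuged, then intact compound quantified by HPLC-UV; t1/2 and CLint derived from this.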"}, "[9]": {"assay": "Protein binding in human plasma after 5 hrs by equilibrium dialysis method", "type": "ADME, cell-free", "details": "read-out: PPB (converted)", "how_it_was_run": "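Equilibrium dialysis across a cellulose membrane (MWCO 12-14 kDa) against isotonic PBS pH 7.4, with human plasma, 37°C for 5 hr. Compound in the plasma and buffer compartments measured by validated RP-HPLC-UV. %Bound = [1 − (buffer conc/plasma conc)] × 100.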"}, "[10]": {"target": "T1, 3',5'-cyclic-AMP phosphodiesterase 4B", "assay": "Inhibition of PDE4B (unknown origin) assessed as reduction in TNFalpha level after 1.5 hrs by cell based ELISA", "details": "concentration not given here"}, "[11]": {"assay": "Cmax in Sprague-Dawley rat at 1 mg/kg, sc administered as single dose by UPLC-MS/MS analysis", "type": "ADME, organism-based", "design": "dose 1 mg/kg, route subcutaneous", "details": "in vivo"}, "[12]": {"assay": "Tmax in Sprague-Dawley rat at 1 mg/kg, sc administered as single dose by UPLC-MS/MS analysis", "type": "ADME, organism-based", "details": "in vivo"}, "[13]": {"species": "Homo sapiens", "assay": "Selectivity ratio of IC50 for human PDE4D to IC50 for human PDE4B"}, "[14]": {"target": "3',5'-cyclic-AMP phosphodiesterase 4D (Homo sapiens, UniProt Q08499)", "sequence (Q08499 whole entry)": "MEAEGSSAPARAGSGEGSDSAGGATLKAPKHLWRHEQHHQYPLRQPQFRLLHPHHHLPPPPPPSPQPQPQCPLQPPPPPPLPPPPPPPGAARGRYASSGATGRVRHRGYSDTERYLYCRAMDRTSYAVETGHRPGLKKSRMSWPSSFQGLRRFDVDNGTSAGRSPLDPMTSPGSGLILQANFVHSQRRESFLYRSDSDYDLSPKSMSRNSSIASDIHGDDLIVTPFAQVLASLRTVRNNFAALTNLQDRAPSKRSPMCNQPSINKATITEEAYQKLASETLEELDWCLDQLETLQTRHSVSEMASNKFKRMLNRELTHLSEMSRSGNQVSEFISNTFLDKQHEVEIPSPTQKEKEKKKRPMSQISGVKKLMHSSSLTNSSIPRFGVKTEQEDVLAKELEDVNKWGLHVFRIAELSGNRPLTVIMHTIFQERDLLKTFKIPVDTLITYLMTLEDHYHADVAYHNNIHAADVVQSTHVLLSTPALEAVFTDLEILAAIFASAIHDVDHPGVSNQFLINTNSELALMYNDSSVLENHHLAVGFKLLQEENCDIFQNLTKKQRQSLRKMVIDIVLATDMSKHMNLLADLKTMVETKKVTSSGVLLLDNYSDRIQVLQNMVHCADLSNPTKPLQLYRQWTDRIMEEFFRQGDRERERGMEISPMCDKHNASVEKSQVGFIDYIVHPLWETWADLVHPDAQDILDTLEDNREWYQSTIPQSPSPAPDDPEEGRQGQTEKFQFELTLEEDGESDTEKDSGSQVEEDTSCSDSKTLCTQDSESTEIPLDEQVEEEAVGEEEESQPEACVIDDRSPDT", "assay": "Inhibition of human PDE4D by ELISA"}, "[15]": {"assay": "Metabolic stability in Wistar rat liver S9 fraction assessed as parent compound remaining at 20 uM in presence of NADPH by UPLC-MS/MS analysis", "type": "ADME, subcellular", "details": "read-out: Stability"}, "[16]": {"target": "T1, 3',5'-cyclic-AMP phosphodiesterase 4B", "assay": "Inhibition of PDE4B (unknown origin) assessed as increase in cAMP level after 3 hrs by cell based ELISA relative to roflumilast"}, "[17]": {"assay": "Drug metabolism in Wistar rat liver S9 fraction assessed as N-(4-amino-3-mercaptophenyl)-3-(cyclopropylmethoxy)-4-(difluoromethoxy)benzamide formation at 20 uM in presence of NADPH by UPLC-MS/MS analysis", "type": "ADME, subcellular", "details": "s9, 20 µM"}, "[18]": {"assay": "Drug metabolism in Wistar rat liver S9 fraction assessed as 3-(cyclopropylmethoxy)-4-(difluoromethoxy)-N-(2-hydroxybenzo[d]thiazol-6-yl)benzamide formation at 20 uM in presence of NADPH by UPLC-MS/MS analysis", "type": "ADME, subcellular", "details": "s9, 20 µM"}, "[19]": {"assay": "Drug metabolism in Wistar rat liver S9 fraction assessed as aromatic hydroxylation of benzathiazole moiety at 20 uM in presence of NADPH by UPLC-MS/MS analysis", "type": "ADME, subcellular", "details": "s9, 20 µM"}}}
{"smiles": "O=C(Nc1nc2ccc([N+](=O)[O-])cc2s1)c1ccc(OC(F)F)c(OCC2CC2)c1", "values": [{"measurement": "IC50", "setting": "[1]", "value": 8.67, "unit": "nM"}]}
{"smiles": "Nc1ccc(NC(=O)c2ccc(OC(F)F)c(OCC3CC3)c2)cc1S", "values": [{"measurement": "Drug metabolism", "setting": "[2]", "value": "Metabolite_Detected"}]}
{"smiles": "O=C(Nc1nc2ccc(C(F)(F)F)cc2s1)c1ccc(OC(F)F)c(OCC2CC2)c1", "values": [{"measurement": "IC50", "setting": "[1]", "value": 5.23, "unit": "nM"}]}
{"smiles": "O=C(Nc1c(Cl)cncc1Cl)c1ccc(OC(F)F)c(OCC2CC2)c1", "note": "[ROFLUMILAST]", "values": [{"measurement": "Activity", "setting": "[3]", "value": 1.9, "unit": "pmol/mL"}, {"measurement": "AUC(0-t)", "setting": "[4]", "value": 449, "unit": "µg·h/mL"}, {"measurement": "CLint at 20 µM", "setting": "[5]", "value": 114, "unit": "mL/min/kg"}, {"measurement": "AUC(0-inf)", "setting": "[6]", "value": 500, "unit": "µg·h/mL"}, {"measurement": "half-life", "setting": "[7]", "value": 6.94, "unit": "h"}, {"measurement": "half-life at 20 µM", "setting": "[8]", "value": 0.205, "unit": "h"}, {"measurement": "fraction unbound at 5 h", "setting": "[9]", "value": 0.0151}, {"measurement": "inhibition", "setting": "[10]", "value": 70.3, "unit": "%"}, {"measurement": "Cmax", "setting": "[11]", "value": 109, "unit": "µg/mL"}, {"measurement": "Tmax", "setting": "[12]", "value": 1, "unit": "h"}]}
{"smiles": "Cc1nc2ccc(NC(=O)c3ccc(OC(F)F)c(OCC4CC4)c3)cc2s1", "values": [{"measurement": "IC50", "setting": "[1]", "value": 1.26, "unit": "nM"}]}
{"smiles": "COc1cccc2sc(NC(=O)c3ccc(OC(F)F)c(OCC4CC4)c3)nc12", "values": [{"measurement": "IC50", "setting": "[1]", "value": 1.06, "unit": "nM"}]}
{"smiles": "O=C(Nc1nc2ccc(F)cc2s1)c1ccc(OC(F)F)c(OCC2CC2)c1", "values": [{"measurement": "IC50", "setting": "[1]", "value": 1.87, "unit": "nM"}]}
{"smiles": "COc1cc2nc(NC(=O)c3ccc(OC(F)F)c(OCC4CC4)c3)sc2cc1OC", "values": [{"measurement": "IC50", "setting": "[1]", "value": 1.17, "unit": "nM"}]}
{"smiles": "O=C(Nc1nccs1)c1ccc(OC(F)F)c(OCC2CC2)c1", "values": [{"measurement": "IC50", "setting": "[1]", "value": 1.6, "unit": "nM"}]}
{"smiles": "O=C(Nc1ccc2nc(S)sc2c1)c1ccc(OC(F)F)c(OCC2CC2)c1", "values": [{"measurement": "Ratio IC50", "setting": "[13]", "value": 6.05}, {"measurement": "Activity", "setting": "[3]", "value": 4.45, "unit": "pmol/mL"}, {"measurement": "AUC(0-t)", "setting": "[4]", "value": 622, "unit": "µg·h/mL"}, {"measurement": "CLint at 20 µM", "setting": "[5]", "value": 5.67, "unit": "mL/min/kg"}, {"measurement": "AUC(0-inf)", "setting": "[6]", "value": 1040, "unit": "µg·h/mL"}, {"measurement": "half-life", "setting": "[7]", "value": 22, "unit": "h"}, {"measurement": "IC50", "setting": "[14]", "value": 4.54, "unit": "nM"}, {"measurement": "remaining at 20 µM", "setting": "[15]", "value": 84.2, "unit": "%"}, {"measurement": "half-life at 20 µM", "setting": "[8]", "value": 4.13, "unit": "h"}, {"measurement": "fraction unbound at 5 h", "setting": "[9]", "value": 0.463}, {"measurement": "fold change (FC)", "setting": "[16]", "value": "> 2"}, {"measurement": "IC50", "setting": "[1]", "value": 0.75, "unit": "nM"}, {"measurement": "inhibition", "setting": "[10]", "value": 67.8, "unit": "%"}, {"measurement": "Cmax", "setting": "[11]", "value": 114, "unit": "µg/mL"}, {"measurement": "Tmax", "setting": "[12]", "value": 2, "unit": "h"}]}
{"smiles": "COc1ccc2nc(NC(=O)c3ccc(OC(F)F)c(OCC4CC4)c3)sc2c1", "values": [{"measurement": "IC50", "setting": "[1]", "value": "2.28 to 2.29", "unit": "nM"}]}
{"smiles": "CCOc1ccc2nc(NC(=O)c3ccc(OC(F)F)c(OCC4CC4)c3)sc2c1", "values": [{"measurement": "IC50", "setting": "[1]", "value": 2.92, "unit": "nM"}]}
{"smiles": "O=C(Nc1ccc2nc(O)sc2c1)c1ccc(OC(F)F)c(OCC2CC2)c1", "values": [{"measurement": "Drug metabolism", "setting": "[2]", "value": "Metabolite_Detected"}]}
{"smiles": "O=C(Nc1ccc2ncsc2c1)c1ccc(OC(F)F)c(OCC2CC2)c1", "values": [{"measurement": "Drug metabolism", "setting": "[17]", "value": "Metabolite_Detected"}, {"measurement": "Ratio IC50", "setting": "[13]", "value": 4.01}, {"measurement": "AUC(0-t)", "setting": "[4]", "value": 892, "unit": "µg·h/mL"}, {"measurement": "CLint at 20 µM", "setting": "[5]", "value": 22.3, "unit": "mL/min/kg"}, {"measurement": "AUC(0-inf)", "setting": "[6]", "value": 1620, "unit": "µg·h/mL"}, {"measurement": "half-life", "setting": "[7]", "value": 22, "unit": "h"}, {"measurement": "IC50", "setting": "[14]", "value": 2.73, "unit": "nM"}, {"measurement": "remaining at 20 µM", "setting": "[15]", "value": 36.8, "unit": "%"}, {"measurement": "half-life at 20 µM", "setting": "[8]", "value": 1.05, "unit": "h"}, {"measurement": "fraction unbound at 5 h", "setting": "[9]", "value": 0.0361}, {"measurement": "Drug metabolism", "setting": "[18]", "value": "Metabolite_Detected"}, {"measurement": "IC50", "setting": "[1]", "value": 0.68, "unit": "nM"}, {"measurement": "Cmax", "setting": "[11]", "value": 86.2, "unit": "µg/mL"}, {"measurement": "Tmax", "setting": "[12]", "value": 2, "unit": "h"}]}
{"smiles": "O=C(Nc1nc2ccccc2s1)c1ccc(OC(F)F)c(OCC2CC2)c1", "values": [{"measurement": "Ratio IC50", "setting": "[13]", "value": 8.89}, {"measurement": "Activity", "setting": "[3]", "value": 2.68, "unit": "pmol/mL"}, {"measurement": "AUC(0-t)", "setting": "[4]", "value": 594, "unit": "µg·h/mL"}, {"measurement": "CLint at 20 µM", "setting": "[5]", "value": 33.2, "unit": "mL/min/kg"}, {"measurement": "AUC(0-inf)", "setting": "[6]", "value": 800, "unit": "µg·h/mL"}, {"measurement": "half-life", "setting": "[7]", "value": 9.82, "unit": "h"}, {"measurement": "IC50", "setting": "[14]", "value": 5.07, "unit": "nM"}, {"measurement": "remaining at 20 µM", "setting": "[15]", "value": 36.4, "unit": "%"}, {"measurement": "half-life at 20 µM", "setting": "[8]", "value": 0.705, "unit": "h"}, {"measurement": "Drug metabolism", "setting": "[19]", "value": "Metabolite_Detected"}, {"measurement": "IC50", "setting": "[1]", "value": 0.57, "unit": "nM"}, {"measurement": "inhibition", "setting": "[10]", "value": 58.6, "unit": "%"}, {"measurement": "Cmax", "setting": "[11]", "value": 95.5, "unit": "µg/mL"}, {"measurement": "Tmax", "setting": "[12]", "value": 1, "unit": "h"}]}
{"smiles": "O=C(Nc1nc2ccc(Cl)cc2s1)c1ccc(OC(F)F)c(OCC2CC2)c1", "values": [{"measurement": "IC50", "setting": "[1]", "value": 1.22, "unit": "nM"}]}
{"smiles": "N#Cc1ccc2nc(NC(=O)c3ccc(OC(F)F)c(OCC4CC4)c3)sc2c1", "values": [{"measurement": "IC50", "setting": "[1]", "value": 1.28, "unit": "nM"}]}
